Drawing on PubChem BioAssay AID434971 (Sanford-Burnham Center for Chemical Genomics, 2010), this text covers inhibition for 35 compounds.

About 510 (4.6%) of roughly 11,000 compounds were called active.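 Rule for the calls: active = inhibition of at least 40% at 10 µM in either of the two replicates; inactive = the rest.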 The entries come from a sample that favours actives as a whole.

For this assay, the system named is intestinal alkaline phosphatase [Mus musculus]. Description: inhibitors of mouse IAP, confirmation, biochemical, luminescence, single concentration (AID 434971).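 Note: plate controls were DMSO wells with enzyme for no effect and buffer wells lacking enzyme for full effect.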 The note with it: purified mouse IAP, CDP-Star luminescence, 30 min; at 10 µM; hits give high values. A digest of the protocol: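 System: mouse IAP enzyme; medium: DEA buffer containing ZnCl2 and MgCl2; also added: CDP-Star as the luminogenic phosphatase substrate; dosing: test compound delivered in DMSO; timing: 30 min enzyme-substrate-compound incubation at room temperature; detection: luminescence from CDP-Star dephosphorylation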
The inhibition is the relative decrease from the control value, in per cent. For the compound `COc1ccccc1-n1c(-c2cc(-c3ccco3)[nH]n2)n[nH]c1=S`, the inhibition is 68.7% (active).

With `COC(=O)c1ccc(NC(=O)Nc2ccc(C)cc2)cc1`, the inhibition was -115% (inactive).

`COc1ccc(CN2CCC(n3nccc3NC(=O)CCCc3ccccc3)CC2)cc1C`: the inhibition was -140% (inactive).

For `CCc1ccc(NC(=O)NC(C)c2ccc3c(c2)OCO3)cc1` (stereo not given), the inhibition was -166% (inactive).

`c1ccc(CSc2nnc(-c3ccco3)c(-c3ccco3)n2)cc1`: the inhibition was 69% (active).

For `O=c1[nH]c(=S)[nH]c2[nH]c(=S)[nH]c12`, the inhibition was 81.9% (active).

In the case of `NS(=O)(=O)c1ccc(-c2ccc(/C=C3\SC(=O)NC3=O)o2)cc1`, the inhibition is 68.1% (active).

With `O=C(Nc1cccc(F)c1)NC1CCCCCCC1`, the inhibition was -142% (inactive).

Turning to `Cc1cc(NC(=O)Nc2ccc(Cl)cc2)n(-c2ccccc2)n1`, the inhibition was -107% (inactive).

`Cc1cc(C)cc(NC(=O)NC2CCCCCCC2)c1`: the inhibition is -237% (inactive).

Take `O=C(CCCN1C(=O)/C(=C/c2ccco2)SC1=S)Nc1ccccc1`: the inhibition was 49.1% (active).

With `Oc1cc(O)c2c(c1)OC(c1ccc(O)c(O)c1)C(O)C2` (stereo not given), the inhibition was 84.5% (active).

For `OCCCN1c2ccccc2Nc2nnc(-c3ccccc3)cc21`, the inhibition is -208% (inactive).

As to `COc1cccc(/C=N\NC(=O)C2=NNC(=O)C2C)c1O` (stereo not given), the inhibition is 60.2% (active).

`O=c1ccc2c(-c3ccccc3S(=O)(=O)O)c3ccc(O)c(O)c3oc-2c1O`: the inhibition is 79.7% (active).

As to `O=C(Nc1cccc(-c2cccc(Cl)c2)c1)C1CCN(C2CCC2)CC1`, the inhibition is -294% (inactive).

Regarding `O=C(CCCN1C(=O)/C(=C\c2ccco2)SC1=S)Nc1cccc2ccccc12`, the inhibition is 49.1% (active).

On to `O=C(Nc1nc(-c2ccco2)c(-c2ccco2)s1)c1ccco1`, for which the inhibition was 74.3% (active).

As for `Cc1ccc(C)c(CN2CCC(CNC(=O)Nc3ccc(C)c(F)c3)CC2)c1`, the inhibition is -116% (inactive).

In the case of `CCN(c1ccccc1)S(=O)(=O)c1ccc2[nH]c(=O)[nH]c2c1`, the inhibition is 73.4% (active).

`c1ccc(-c2cc3c(NCC4COc5ccccc5O4)ncnc3s2)cc1` (stereo not given): the inhibition is -97.1% (inactive).

With `COc1cc(C(=O)Nn2c(O)c(C3=c4ccccc4=NC3=O)sc2=S)ccc1O`, the inhibition is 93.1% (active).

Consider `CCn1cc(CN2CCC(C(=O)Nc3cccc(-c4cccc(Cl)c4)c3)CC2)c(C)n1`, for which the inhibition was -396% (inactive).

`CCn1cc(CN2CCC(C(=O)Nc3cccc(-c4cccc(Cl)c4)c3)CC2)cn1`: the inhibition was -329% (inactive).

On to `Nc1ccc2nc3c(=O)[nH]c(=S)[nH]c3nc2c1`, for which the inhibition is 78.3% (active).

Turning to `COc1ccc(OC)c(Nc2nc(-c3ccc(O)c(O)c3)cs2)c1`, the inhibition was 74.3% (active).

`Cc1cccc(CN2CCC(CNC(=O)Nc3ccc(F)c(Cl)c3)CC2)c1`: the inhibition is -115% (inactive).

Consider `COc1cc(/C=N\Nc2nc(-c3cccs3)c(NC(C)=O)s2)ccc1O`, for which the inhibition was 47% (active).

For `O=[N+]([O-])c1cc(Cl)cc(/C=N/NC(=S)Nc2cc(S(=O)(=O)N3CCOCC3)ccc2Cl)c1O`, the inhibition is 40.3% (active).

Consider `Oc1ccc(CNc2ccccc2O)cc1`, for which the inhibition is 41.2% (active).

With `C#CCOCCOCCOCCNc1nc(N2CCN(C(=O)CCCCCCCCCCNC(=O)Cn3cc(CCCCCN)nn3)CC2)nc(N2CCN(C(=O)CCCCCCCCCCNC(=O)[C@H](CO)n3cc(CCCSC)nn3)CC2)n1`, the inhibition is -153% (inactive).

`CC(C)S(=O)(=O)c1csc(NC(=O)Nc2ccc(Cl)cc2)c1Cl`: the inhibition was -116% (inactive).

With `Clc1ccccc1CSc1nnc(-c2ccco2)c(-c2ccco2)n1`, the inhibition is 71.8% (active).

In the case of `Cc1ccc(Cc2cnc(N)s2)o1`, the inhibition was 58.5% (active).

For the compound `COc1ccc(NC(=O)NC2CC3CCCC(C2)N3Cc2ccccc2)cc1` (stereo not given), the inhibition is -171% (inactive).
